# Experimental data pooled from the literature.
# Lines come from different studies, so protocols differ.
# COQ8A: Atypical kinase COQ8A, mitochondrial (COQ8A, Homo sapiens, UniProt Q8NI60)
# PIK3CD: Phosphatidylinositol 4,5-bisphosphate 3-kinase catalytic subunit delta isoform (PIK3CD, Homo sapiens, UniProt O00329)
# ATP2A1: Sarcoplasmic/endoplasmic reticulum calcium ATPase 1 (ATP2A1, Oryctolagus cuniculus, UniProt P04191)
# NR3C2: Mineralocorticoid receptor (NR3C2, Homo sapiens, UniProt P08235)
# NTSR1: Neurotensin receptor type 1 (NTSR1, Homo sapiens, UniProt P30989)
SMILES,target,observed,action,technique,pH,measurement,result
Cc1ccc2c(=O)cc(C(=O)Nc3c(C(=O)c4ccc(F)cc4)oc4ccccc34)oc2c1C,COQ8A,ligand displacement,,TR-FRET,,IC50,9.68 µM
COc1cc2ncnc(Nc3ccc4c(c3)/C(=C/c3ccccc3)C(=O)N4C)c2cc1OC,PIK3CD,enzyme activity,inhibitor,ADP detection,,IC50,0.277 µM
Nc1ncnc2c1ncn2[C@@H]1O[C@H](COP(=O)(O)OP(=O)(O)OP(=O)(O)O)[C@@H](O)[C@H]1O,"P2X purinoceptor 3 (P2rx3, Rattus norvegicus, UniProt P49654)",ion current,agonist,patch clamp,,EC50,0.271 µM
Cc1noc(C)c1Cc1ccc(C(=O)N2CCc3c(nc4cc(-c5ccccc5)[nH]n4c3=O)C2)o1,COQ8A,ligand displacement,,TR-FRET,,IC50,0.49 µM
Cc1nc(Nc2ccc3c(c2)CC(=O)N3)c2ccccc2n1,PIK3CD,enzyme activity,inhibitor,ADP detection,,IC50,0.397 µM
COc1cc(/C=C/C(=O)CC(=O)/C=C/c2ccc(O)c(OC)c2)ccc1O,ATP2A1,binding,,fluorescence,pH 7.2,Kd,6.8 µM
C[C@]12CCC(=O)C=C1CC[C@@H]1[C@@H]2[C@@H](O)C[C@]2(CO)[C@@H](C(=O)CO)CC[C@@H]12,NR3C2,reporter gene,agonist,luciferase,,EC50,0.056 µM
CC1(C)CCC(CN2CCN(c3ccc(C(=O)NS(=O)(=O)c4ccc(NCC5CCOCC5)c([N+](=O)[O-])c4)c(Oc4cnc5[nH]ccc5c4)c3)CC2)=C(c2ccc(Cl)cc2)C1,COQ8A,ligand displacement,,TR-FRET,,IC50,6.11 µM
COc1cc2ncnc(Nc3ccc4c(c3)/C(=C/c3cccc(Cl)c3)C(=O)N4C)c2cc1OC,PIK3CD,enzyme activity,inhibitor,ADP detection,,IC50,0.628 µM
COc1ccccc1C1CCN(c2nc(C3CC3)nc3ccc(N4CCC(N(C)C)C4)cc23)CC1 (stereo not shown),NTSR1,β-arrestin recruitment,agonist,,,EC50,~65700 µM
C=C[C@@]1(C)CC(=O)[C@]2(O)[C@@]3(C)[C@@H](O)CCC(C)(C)[C@@H]3[C@H](O)[C@H](OC(C)=O)[C@@]2(C)O1,"Adenylate cyclase type 5 (ADCY5, Homo sapiens, UniProt O95622)",cAMP,agonist,TR-FRET,,EC50,10 µM
NC(=O)c1ncc(N2CCCCC2)nc1Nc1ccc(C2CCN(C[C@H]3CCN(c4ccc5c(c4)C(=O)N(C4CCC(=O)NC4=O)C5=O)C3)CC2)cc1 (stereo partly shown),"Tyrosine-protein kinase BTK (BTK, Homo sapiens, UniProt Q06187, L528W)",binding,,SPR,,Kd,0.088 µM
C[C@]12CCC(=O)C=C1CC[C@@H]1[C@@H]2[C@@H](O)C[C@@]2(C=O)[C@H]1CC[C@]2(O)C(=O)CO,NR3C2,reporter gene,agonist,luciferase,,EC50,0.0196 µM
CCc1ccc(NC(=O)CSc2nc(-c3ccc(C)cc3)nc3c2Cc2c(CO)cnc(C)c2O3)cc1,COQ8A,ligand displacement,,TR-FRET,,IC50,8.63 µM
COc1cc2ncnc(N(C)c3ccc4c(c3)/C(=C/c3ccccc3)C(=O)N4C)c2cc1OC (mixture of isomers),PIK3CD,enzyme activity,inhibitor,ADP detection,,IC50,0.416 µM
CC(C)(C)OC(=O)N1CCN(Cc2ccn(Cc3ccc(Cl)cc3)c(=O)c2O)CC1,"Lysine-specific demethylase 6A (Homo sapiens, UniProt O15550)",enzyme activity,inhibitor,AlphaScreen,,IC50,5.43 µM
COc1ccccc1C1CCN(c2nc(C3(C(F)(F)F)CCCC3)nc3ccc(N(C)CCO)cc23)CC1,NTSR1,β-arrestin recruitment,agonist,,,EC50,18 µM
COc1cc(/C=C/C(=O)O)ccc1O,ATP2A1,binding,,fluorescence,pH 7.2,Kd,86 µM
Cc1nc(Nc2ccc3c(c2)C(C)(C)C(=O)N3C)c2ccccc2n1,PIK3CD,enzyme activity,inhibitor,ADP detection,,IC50,0.719 µM
